This is a sample that favours compounds with a hit; in the whole collection about 4.3% have one here.
ALR H2O2 inh = blocks human ALR sulfhydryl oxidase activity | purified ALR, DTT oxidation, H2O2 HRP-luminol luminescence | inhibition, % (concentration not given with the values) | actives 3.8% (n = 290,000) | AID 485317;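 active = mean replicate inhibition above about 79%, with every replicate also reaching it, limit read from the data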
Rin1 Abl inh = human Rin1-Abl interaction inhibition; actives 0.4% (n = 360,000); inhibition, % at 7.35 µM; AID 588664; P00519+Q13671; TR-FRET Rin1/Abl binding, biochemical; in the data active = inhibition above about 5%, passing the limit was not always enough
RBBP9 inh = human RBBP9 hydrolase inhibition. recombinant RBBP9, FP-Rh probe fluorescence polarization. inhibition, % at 7.94 µM. actives 0.2% (n = 220,000). AID 1515;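 active = inhibition above the campaign mean of all tested compounds plus 3 SD, cut at about 14% in these data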;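 note: plate controls were DMSO wells with RBBP9 for no effect and wells lacking RBBP9 protein for full effect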
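Test system – recombinant human RBBP9 · Input – RBBP9 2.5 µM in dispensing solution, pre-mixing · Medium – Tris buffer pH 8.0, NaCl, Pluronic · Schedule – preincubation 30 min plus labeling 45 min at 25 °C · Measured by – fluorescence polarization · Measure – % inhibition · Controls – DMSO and no-protein wells · Replicates – one well per compound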
UBC13 inh = blocks human UBC13 polyubiquitin chain formation; TR-FRET; inhibition, % at 20 µM; actives 0.47% (n = 330,000); P61088; in the data active = inhibition above about 45%, passing the limit was not always enough
PREPL inh = inhibitors of human prolyl oligopeptidase-like enzyme PREPL; recombinant PREPL, fluorescence polarization activity-based probe; inhibition, % at 5.96 µM; actives 0.68% (n = 320,000); AID 2751; in the data active = inhibition above about 43%;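 note: 0% = enzyme with DMSO and 100% = wells lacking enzyme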
Target sequence (Q4J6C6 whole entry, looked up): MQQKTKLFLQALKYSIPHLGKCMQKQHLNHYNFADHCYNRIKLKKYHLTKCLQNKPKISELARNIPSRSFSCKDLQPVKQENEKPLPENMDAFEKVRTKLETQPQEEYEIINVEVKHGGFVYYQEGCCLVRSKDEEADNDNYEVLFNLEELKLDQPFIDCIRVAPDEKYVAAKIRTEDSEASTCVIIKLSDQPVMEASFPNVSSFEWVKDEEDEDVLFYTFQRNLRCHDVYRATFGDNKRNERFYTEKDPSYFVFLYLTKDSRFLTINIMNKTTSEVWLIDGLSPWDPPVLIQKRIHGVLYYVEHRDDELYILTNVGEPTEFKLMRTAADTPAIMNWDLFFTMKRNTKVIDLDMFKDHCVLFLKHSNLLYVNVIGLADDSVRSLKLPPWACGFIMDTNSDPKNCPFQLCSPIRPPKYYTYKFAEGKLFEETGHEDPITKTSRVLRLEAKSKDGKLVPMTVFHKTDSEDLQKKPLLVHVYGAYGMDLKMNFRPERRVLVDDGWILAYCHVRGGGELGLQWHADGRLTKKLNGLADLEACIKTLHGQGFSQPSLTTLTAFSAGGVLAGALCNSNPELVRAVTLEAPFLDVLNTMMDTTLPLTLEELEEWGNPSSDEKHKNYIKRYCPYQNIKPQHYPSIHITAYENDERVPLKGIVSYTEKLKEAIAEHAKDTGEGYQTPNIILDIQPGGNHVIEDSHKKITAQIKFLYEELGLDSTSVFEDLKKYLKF
UBC9 SUMO inh = SUMOylation inhibition; P63279; HTRF SUMOylation assay, SAE1/SAE2 + UBC9, in vitro; inhibition, % at 35 µM; actives 0.36% (n = 290,000); in the data active = inhibition above about 50%, passing the limit was not always enough
Active calls of the source: *; / = no result given.

SMILES | ALR H2O2 inh | Rin1 Abl inh | RBBP9 inh | UBC13 inh | PREPL inh | UBC9 SUMO inh
CC(OC(=O)c1ccc2ccccc2c1)C(=O)N(C)Cc1ccccc1 (centres undefined) | -1 | 1 | / | 2 | 1 | /
COc1cc(C2Nc3cccc4cccc(c34)N2)ccc1OC(C)=O | -11 | 1 | -5 | -49 | 28 | 64*
OC(c1cccc(Cl)c1)c1nc(-c2ccoc2)cs1 (centres undefined) | / | -1 | / | / | / | /
CSCCC(NC(=O)c1ccco1)C(=O)NC1CCC(C)CC1 (centres undefined) | / | 2 | / | -9 | 25 | /
CC1(C)Cc2c(C#N)c(SCCO)nc(N3CCOCC3)c2CO1 | -8 | 1 | / | 9 | 2 | 1
CCN(CC)CCNC(=O)c1ccc(NC2=NC3CS(=O)(=O)CC3S2)cc1 (centres undefined) | / | 1 | -3 | 0 | 0 | 2
Cc1ccc(NC2CCCN(C(=O)c3cccc(-c4ncc[nH]4)c3)C2)cc1C (centres undefined) | 97* | 0 | / | -6 | 11 | 16
COc1ccccc1OCCSc1nc2ccccc2n1CC(=O)O | / | -5 | / | / | / | /
COCCN1CCn2c(nc3cc(NC(=O)Cn4nc(C)c5ccccc5c4=O)ccc32)C1 | -12 | 0 | -12 | 10 | 11 | 11
Cc1ccsc1/C=C1\SC(N2CC(C)OC(C)C2)=NC1=O (centres undefined) | 100* | -4 | -7 | -13 | 15 | -6
CCN(CCCNC(=O)CCNC(=O)Cn1cnc2ccccc2c1=O)c1ccccc1 | 99* | 1 | 3 | 18 | 13 | -8
Nc1cccc2nsnc12 | -2 | 0 | -3 | -37 | 2 | 88*
CC1=NN(c2ccc([N+](=O)[O-])cc2)C(=O)C1 | / | 8 | / | / | / | /
CN=c1scc(C)n1/N=C/c1ccc2c(c1)OCO2 | 98* | 0 | -5 | -6 | 6 | 9
Oc1ccc(C[C@H]2CNCCN2CCc2cc(C(F)(F)F)cc(C(F)(F)F)c2)cc1 | 0 | 2 | / | -3 | -10 | /
CCCCC(=O)NC(c1ccco1)c1cc(Cl)c2cccnc2c1O (centres undefined) | -26 | 2 | -8 | -25 | 15 | -19
CC1C(=O)N(Cc2cn(Cc3ccco3)nn2)CCS(=O)(=O)N1Cc1ccc(-c2ccncc2)cc1 (centres undefined) | / | -1 | / | / | / | /
COc1ccc(N2CCN(C(=O)Nc3ccccc3Cl)CC2)cc1 | 87* | -1 | -7 | -4 | 10 | 22
CC(C)c1ccc(NC2CCCN(C(=O)c3ccco3)C2)cc1 (centres undefined) | 36 | -2 | / | -6 | 18 | 4
CCCC(=O)N(CCN1CCOCC1)c1nc2cc(C)c(C)cc2s1 | 95* | 2 | / | -5 | 6 | -5
CCCC(c1nnnn1CC1CCCO1)N1CCN(c2cc(Cl)ccc2C)CC1 (centres undefined) | -22 | 0 | 0 | 12 | 20 | -1
CN(c1ccccc1)S(=O)(=O)c1cccc(C(=O)NCCc2ccc(O)c(O)c2)c1 | 93* | -4 | -4 | 5 | 10 | 10
Nc1cc2ccncc2c2ccccc12 | 98* | -4 | -1 | -19 | 9 | 34
O=C(O)CSc1nc(SCc2ccccc2Cl)nc2c1CCCC2 | 95* | 2 | -7 | 2 | -4 | 0
COc1ccc(N(CC(=O)NC2CCCCCC2)S(=O)(=O)c2ccccc2)cc1Cl | -4 | 0 | / | -3 | -3 | -9
SMILES | ALR H2O2 inh | Rin1 Abl inh | RBBP9 inh | UBC13 inh | PREPL inh | UBC9 SUMO inh
CC(C)COP(=O)(c1ccc(N(C)C)cc1)C(O)c1ccc(N(C)C)cc1 (centres undefined) | 98* | 5 | / | 6 | 0 | 18
CN1C(=O)/C(=C/c2cccc([N+](=O)[O-])c2)C(=O)N1c1ccccc1 | 98* | 6 | / | -18 | 8 | -1
CC(=O)OCC1(C)CN(c2ccccc2)NC1=O (centres undefined) | 99* | -3 | -6 | 5 | 11 | -6
COc1ccc(N2CCN(CC(=O)Nc3ccc(C)cc3)CC2)cc1 | 90* | -2 | / | -6 | 9 | 6
COC(=O)Cc1nc(Nc2ccccc2)sc1C | 99* | -2 | -4 | 3 | 24 | 0
COc1ccc(/C=N/NC(=O)C(=O)N2CCCC2)cc1 | -1 | -1 | 2 | 3 | 1 | 11
Cc1cccc(-c2nnc(NC(=O)c3cccs3)s2)c1 | -11 | 2 | -8 | 0 | -3 | 10
c1ccc(Nc2cccc(Nc3ccccc3)n2)cc1 | 99* | 0 | 12 | 6 | 7 | -14
CC(=O)Nc1ccc(NC(=O)Cc2sc(C)nc2-c2ccc(C)cc2)cc1 | / | -2 | -2 | -11 | 5 | -8
CCOC(=S)SCC(=O)Nc1ncc(C)s1 | 99* | 0 | 2 | 1 | -6 | 3
Cc1ccc(C(=O)Nc2ccccc2C(=O)O)cc1S(=O)(=O)Nc1ccc(Br)cc1 | 98* | 0 | / | -9 | -5 | /
COc1ccc(NC(=S)N2CCC(N(C)CCN3CCOCC3)CC2)cc1Cl | -1 | -1 | -8 | 9 | 1 | -3
COc1ccc(-c2nc(CS(=O)CC(=O)NCCc3ccc(OC)c(OC)c3)c(C)o2)cc1 (centres undefined) | 98* | 1 | / | -6 | -5 | -2
CN(C)c1ccc(C(CC(=O)c2ccccc2)C2CCCCC2=O)cc1 (centres undefined) | 98* | -1 | -1 | -5 | 8 | 10
NS(=O)(=O)c1cccc(NC(=O)CSc2nc3ccc(Cl)cc3[nH]2)c1 | 97* | 0 | -6 | -13 | -15 | -5
N=C1S/C(=C\c2cccc3ccccc23)C(=O)N1c1ccc(F)cc1 | -3 | -1 | -10 | -24 | 2 | 63*
Cc1cc(/C=N/NC(N)=S)c(C)n1-c1ccc(Cl)cc1 | -3 | 2 | -6 | -28 | 29 | 16
COc1cccc(C2Nc3ccccc3C(=O)N2O)c1O (centres undefined) | 87* | -2 | -4 | 2 | -3 | -19
O=C(CSc1nc2[nH]c(=O)cc(O)c2s1)Nc1ccc(Br)cc1 | 82* | 2 | / | -17 | 1 | /
CCCc1cc(=O)n2[nH]cc(-c3ccc(Cl)cc3)c2n1 | 99* | -1 | / | -13 | / | 5
Cc1cccc(NC(=O)/C(C#N)=C\c2cccnc2)c1 | 17 | -3 | -1 | 12 | 7 | 12
CCc1nc(SCc2ccccn2)[nH]c(=O)c1C | -4 | -1 | -3 | -9 | -6 | 2
O=C(O)c1ccc(S(=O)(=O)Nc2ccc(O)c(Sc3nc4ccccc4s3)c2)cc1 | 100* | 5 | 2 | 2 | 1 | 16
Nc1cccc(C(=O)NCCNC(=O)c2cccc(N)c2)c1 | 4 | 2 | / | 0 | -6 | 10

Compound activity deposited in PubChem BioAssay by several laboratories.
